Measured values reported in PubChem BioAssay.
Active and inactive are the calls of the source. Unless noted, no stated cut-off is given here; in the data, active means inhibition above about 30%; inactive means the rest.

Columns and labels:
[1] = Her2 expression decrease, cell viability multiplex – SKBR3 breast tumor cells, AlphaScreen, ATP viability, primary screen (AID 461;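 active means Her2 level under about 52% in both replicate screens, with viability over 70% of control, limit read from the data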;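 on Her2 level: lower value means less Her2 protein in the cells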;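 on viability: percent of carrier control wells set as 100% viability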); conditions: SKBR3 Her2 protein level, 18-24 h, measured here: SKBR3 viability, ATP luminescence, at 10 µM
[2] = molecular target: Receptor tyrosine-protein kinase erbB-2 (Homo sapiens) (UniProt P04626); assay: as above; conditions: 18-24 h, at 10 µM, stronger effect = lower value
[3] = reduced viability of SK-BR-3 breast cancer cells – cell-based, 24 h, human, pilot screen (AID 572;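 active means viability at or below 10% of carrier control in both of two separate runs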;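 further: compound exposure lasted between 18 and 24 h rather than exactly 24 h; 100% = carrier-treated control wells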); conditions: SK-BR-3 viability, CellTiter-Glo luminescence, at 10 µM, stronger effect = lower value
[4] = HUVEC growth inhibition – cell-based, human, primary screen (AID 575;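 active means viability at or below 30% in both replicate assays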;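 further: 100% = median of untreated cell wells with 0.1% DMSO on each plate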); conditions: HUVEC proliferation, CellTiter-Glo luminescence, 72 h; at 10 µM; stronger effect = lower value
Outline: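 Test system: primary human umbilical vein endothelial cells; medium: endothelial basal medium with 2% FBS plus growth supplements; dosing: 10 µM compound only; times: 72 h treatment at 37 °C; signal: CTG luminescence; read-out: % viability relative to median vehicle-well signal on each plate; control set: vehicle and MePR control wells; plate: 384-well, collagen-coated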

[5] = H69AR cell proliferation blockers – human, duplicate replicates, primary screen (AID 580;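 active means viability at or under a set limit in both replicates, limit being median viability minus 3 SD, cut at about 48% in these data, passing the limit was not always enough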;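 further: 100% = mean luminescence of untreated wells and 0% = no signal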); conditions: H69AR lung tumor cells viability, ATP luminescence, 72 h; at 10 µM; stronger effect = lower value
[6] = MRP1 drug-resistance reversers in H69AR cells – cell-based, doxorubicin co-treatment, pilot screen (AID 601;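 active means viability loss from added drug above about 55%, and viability with drug at most 40%, in both replicates, limit read from the data, passing the limit was not always enough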); conditions: CellTiter-Glo, 72 h, at 10 µM; for differential viability (reversal): stronger effect = higher value
[7] = yeast transport mutant growth inhibition pilot in 384-well plates, post-Golgi transport modulator project (AID 636; in the data active means inhibition above about 31%); conditions: absorbance 615 nm, about 18 h, stronger effect = higher value
[8] = growth suppression of yeast trafficking mutant, preliminary HTS, modulators of trafficking downstream of Golgi apparatus project, 1536-format plate, OD 615 nm (AID 637); conditions: yeast transport mutant growth, absorbance 615 nm, 18 h; stronger effect = higher value
[9] = H69AR cells + 2 uM doxorubicin, measured here: viability with 2 uM doxorubicin, stronger effect = lower value
[10] = H69AR cells, compound alone cytotoxicity

Sequence of Receptor tyrosine-protein kinase erbB-2 (Homo sapiens) (P04626 whole entry, looked up): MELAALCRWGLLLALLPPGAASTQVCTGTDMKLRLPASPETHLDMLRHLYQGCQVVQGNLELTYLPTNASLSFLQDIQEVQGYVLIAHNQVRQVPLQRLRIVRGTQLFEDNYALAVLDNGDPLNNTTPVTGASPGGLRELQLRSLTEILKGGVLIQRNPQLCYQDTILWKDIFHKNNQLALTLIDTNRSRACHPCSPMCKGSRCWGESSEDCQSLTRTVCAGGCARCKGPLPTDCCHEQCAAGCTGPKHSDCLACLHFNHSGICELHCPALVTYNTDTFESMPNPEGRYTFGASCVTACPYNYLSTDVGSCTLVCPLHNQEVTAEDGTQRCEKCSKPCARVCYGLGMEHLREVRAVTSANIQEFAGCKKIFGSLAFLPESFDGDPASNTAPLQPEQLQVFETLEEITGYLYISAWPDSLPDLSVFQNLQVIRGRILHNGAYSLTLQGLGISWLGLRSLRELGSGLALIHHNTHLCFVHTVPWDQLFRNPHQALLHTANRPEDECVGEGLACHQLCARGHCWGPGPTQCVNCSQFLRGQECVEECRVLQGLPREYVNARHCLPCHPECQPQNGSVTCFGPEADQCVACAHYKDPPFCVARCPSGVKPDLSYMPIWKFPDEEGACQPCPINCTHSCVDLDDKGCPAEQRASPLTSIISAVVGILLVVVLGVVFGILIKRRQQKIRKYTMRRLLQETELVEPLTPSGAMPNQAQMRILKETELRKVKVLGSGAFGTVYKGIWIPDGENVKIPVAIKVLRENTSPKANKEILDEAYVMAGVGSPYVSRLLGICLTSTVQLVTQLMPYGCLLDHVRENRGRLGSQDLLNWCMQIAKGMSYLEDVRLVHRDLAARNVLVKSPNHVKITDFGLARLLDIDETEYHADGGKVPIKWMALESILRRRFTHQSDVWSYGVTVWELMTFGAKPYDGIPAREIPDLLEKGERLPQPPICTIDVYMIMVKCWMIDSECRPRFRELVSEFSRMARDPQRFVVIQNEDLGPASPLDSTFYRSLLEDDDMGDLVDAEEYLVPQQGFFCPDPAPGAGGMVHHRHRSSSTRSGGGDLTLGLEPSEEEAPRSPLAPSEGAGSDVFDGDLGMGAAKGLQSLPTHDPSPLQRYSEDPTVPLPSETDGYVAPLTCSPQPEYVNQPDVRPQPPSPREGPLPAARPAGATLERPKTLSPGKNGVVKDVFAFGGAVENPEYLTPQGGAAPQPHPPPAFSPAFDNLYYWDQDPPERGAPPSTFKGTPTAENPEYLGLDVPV

SMILES	viability [1]	Her2 level [2]	viability [3]	viability [4]	viability [5]	differential viability (reversal) ([6]; H69AR cells + 2 uM doxorubicin)	viability [6, 9]	viability [6, 10]	inhibition [7]	inhibition [8]
Cc1ccc(S(=O)(=O)NCCNC(=O)c2ccccc2)cc1	99%	82% (inactive)	99% (inactive)	105% (inactive)	99.2% (inactive)	19.7% (inactive)	79.5%	99.2%	-8.92% (inactive)	-0.83% (inactive)
Cc1ccc(CCNC(=O)C2CCN(S(=O)(=O)c3ccc4c(c3)CCC(=O)N4)CC2)cc1	98.5%	100% (inactive)	98.5% (inactive)	44.2% (inactive)	79.9% (inactive)	10.6% (inactive)	69.3%	79.9%	-0.67% (inactive)	-6.07% (inactive)
CCCCNC(=O)c1nc2ncc(Br)cn2n1	108%	75% (inactive)	108% (inactive)	100% (inactive)	85.4% (inactive)	-5.97% (inactive)	91.4%	85.4%	-3.51% (inactive)	-2.3% (inactive)
Cc1cccc(-c2cc3nc(C)cc(NCCCN(C)C)n3n2)c1	91.5%	87.5% (inactive)	91.5% (inactive)	57.5% (inactive)	82.8% (inactive)	6.94% (inactive)	75.8%	82.8%	-6.93% (inactive)	1.97% (inactive)
CC(=O)Nc1ccc2c(c1)nc(CCNC(=O)c1ccccc1)n2C	90.5%	89% (inactive)	90.5% (inactive)	110% (inactive)	102% (inactive)	15.8% (inactive)	85.7%	102%	-8.36% (inactive)	-1.43% (inactive)
CCN(CC)c1ccc2cc(NC(=O)CCC(=O)O)c(=O)oc2c1	89%	99% (inactive)	89% (inactive)	81.1% (inactive)	95.7% (inactive)	-12.2% (inactive)	108%	95.7%	-2.13% (inactive)	-5.32% (inactive)
Cc1cccc2cc(COC(=O)C(C)(C)C)c(=O)[nH]c12	95.5%	91.5% (inactive)	95.5% (inactive)	108% (inactive)	97.6% (inactive)	2.58% (inactive)	95%	97.6%	0.13% (inactive)	5.17% (inactive)
O=C(Nc1ccc(Cl)cc1C(=O)Nc1ccncc1)c1ccco1	121%	48.5% (active)	121% (inactive)	70.1% (inactive)	41.3% (active)	-19.2% (inactive)	60.5%	41.3%	-1.84% (inactive)	-1.59% (inactive)
Cc1[nH]c(=O)[nH]c(=O)c1S(=O)(=O)N1CCCC(C(=O)NCc2ccco2)C1 (stereo not given)	102%	80% (inactive)	102% (inactive)	96.3% (inactive)	86.4% (inactive)	-1.73% (inactive)	88.1%	86.4%	-3.82% (inactive)	0.67% (inactive)
CC(C)CCN1CC(C(=O)NCc2ccccc2)CC1=O (stereo not given)	88.5%	87.5% (inactive)	88.5% (inactive)	88% (inactive)	92.6% (inactive)	1.32% (inactive)	91.2%	92.6%	1.28% (inactive)	-0.83% (inactive)
CCCCN(C)Cc1c(C)[nH]c2c(Cl)cccc2c1=O	84.5%	87% (inactive)	84.5% (inactive)	96% (inactive)	90.6% (inactive)	13.7% (inactive)	76.9%	90.6%	-4.34% (inactive)	-2.06% (inactive)
Cc1cccc(NS(=O)(=O)c2cc(C(=O)OCC(=O)Nc3cc(C)on3)ccc2C)c1	93%	86% (inactive)	93% (inactive)	77.7% (inactive)	112% (inactive)	10.1% (inactive)	102%	112%	-2.8% (inactive)	-2.26% (inactive)
Cc1ccccc1NC(=O)C1CC(=O)N(c2ccccc2F)C1 (stereo not given)	91.5%	81% (inactive)	91.5% (inactive)	102% (inactive)	100% (inactive)	18.3% (inactive)	82.1%	100%	-8.65% (inactive)	6.89% (inactive)
O=C1N(CCCCN2C(=O)C3(OCCO3)c3ccccc32)c2ccccc2C12OCCO2	100%	84.5% (inactive)	100% (inactive)	73.2% (inactive)	84.9% (inactive)	11.1% (inactive)	73.7%	84.9%	-0.39% (inactive)	11.5% (inactive)
CCNc1nc(N2CCCCC2)nc(-n2nnc(C(=O)OCC)c2C)n1	162%	94% (inactive)	162% (inactive)	116% (inactive)	95.7% (inactive)	1.31% (inactive)	94.3%	95.7%	-6.45% (inactive)	4.75% (inactive)
CC(=O)N1CCN(c2ccc(S(=O)(=O)N3CCCCC3)cn2)CC1	97%	89.5% (inactive)	97% (inactive)	101% (inactive)	88.6% (inactive)	3.99% (inactive)	84.6%	88.6%	-0.39% (inactive)	-0.16% (inactive)

SMILES	viability [1]	Her2 level [2]	viability [3]	viability [4]	viability [5]	differential viability (reversal) ([6]; H69AR cells + 2 uM doxorubicin)	viability [6, 9]	viability [6, 10]	inhibition [7]	inhibition [8]
Cc1noc(C)c1CSc1nnc(-c2ccncc2)n1-c1cccc(Cl)c1C	81.5%	93.5% (inactive)	81.5% (inactive)	81% (inactive)	88.4% (inactive)	2.37% (inactive)	86%	88.4%	-3.42% (inactive)	-8.25% (inactive)
CCc1nc2c(cnn2-c2ccc(Cl)cc2)c(=O)n1-c1ccc2c(c1)OCCO2	90%	86.5% (inactive)	90% (inactive)	83.3% (inactive)	83.6% (inactive)	-4.38% (inactive)	88%	83.6%	0.79% (inactive)	-5.97% (inactive)
CC(=O)c1c(C)[nH]c(C(=O)N2CCN(C(=O)c3ccco3)CC2)c1C	85%	102% (inactive)	85% (inactive)	94.5% (inactive)	99.1% (inactive)	0.42% (inactive)	98.7%	99.1%	-2.3% (inactive)	-0.49% (inactive)
CN(C)C(=O)Cn1c(SCC(=O)NC2CCCCC2)nc2ccccc21	72%	76% (inactive)	72% (inactive)	101% (inactive)	102% (inactive)	14.8% (inactive)	87.5%	102%	-6.08% (inactive)	0.16% (inactive)
O=C(OCc1nnc(-c2ccccc2)o1)C1=COCCO1	100%	94% (inactive)	100% (inactive)	101% (inactive)	92.1% (inactive)	-0.965% (inactive)	93%	92.1%	-8.67% (inactive)	-1.97% (inactive)
O=C(OC1CCOC1=O)c1ccc2ccccc2n1 (stereo not given)	98.5%	85% (inactive)	98.5% (inactive)	101% (inactive)	102% (inactive)	9.04% (inactive)	93.4%	102%	-6.93% (inactive)	1.75% (inactive)
O=C(NCc1ccco1)c1cnn2c(C(F)(F)F)cc(-c3ccco3)nc12	86.5%	74.5% (inactive)	86.5% (inactive)	92.9% (inactive)	71.8% (inactive)	0.17% (inactive)	71.7%	71.8%	-7.26% (inactive)	1.9% (inactive)
CC1CCN(C(=O)C2CCN(S(=O)(=O)c3cnc[nH]3)CC2)CC1	98%	93% (inactive)	98% (inactive)	96.5% (inactive)	103% (inactive)	7.72% (inactive)	95.3%	103%	-4.61% (inactive)	3.87% (inactive)
O=C(O)CC1=C(O)C(=O)N(c2ccccc2)C1c1ccccc1 (stereo not given)	102%	107% (inactive)	102% (inactive)	96.9% (inactive)	102% (inactive)	7.7% (inactive)	94.1%	102%	-1.49% (inactive)	-0.49% (inactive)
CC(=O)NCCn1ccc2ccccc21	117%	106% (inactive)	117% (inactive)	96.4% (inactive)	91.7% (inactive)	-3.84% (inactive)	95.5%	91.7%	-4.13% (inactive)	3.93% (inactive)
CSCCC(NS(=O)(=O)c1ccc2c(c1)oc(=O)n2C)C(=O)NC1CCCCC1 (stereo not given)	91%	110% (inactive)	91% (inactive)	87.4% (inactive)	103% (inactive)	12.6% (inactive)	90.1%	103%	0.9% (inactive)	-3.17% (inactive)
Cc1ccccc1CS(=O)(=O)CCC(=O)N1CCN(c2ccc(N3CCOCC3)nn2)CC1	91.5%	81% (inactive)	91.5% (inactive)	97.1% (inactive)	103% (inactive)	10.7% (inactive)	92.7%	103%	-2.24% (inactive)	-0.73% (inactive)
Cc1cc(C)cc(NS(=O)(=O)c2ccc3[nH]c(=O)[nH]c3c2)c1	108%	89% (inactive)	108% (inactive)	90.1% (inactive)	85.5% (inactive)	-0.57% (inactive)	86%	85.5%	-2.21% (inactive)	-4.5% (inactive)
COc1ccc(C(=O)OCC(=O)NCc2ccco2)cc1OC	110%	89.5% (inactive)	110% (inactive)	102% (inactive)	78.4% (inactive)	-3.74% (inactive)	82.1%	78.4%	-1.95% (inactive)	-6.23% (inactive)
c1cnc2c(SCc3ccc(-c4nnco4)cc3)cccc2c1	98.5%	101% (inactive)	98.5% (inactive)	80.7% (inactive)	97.2% (inactive)	12.1% (inactive)	85.2%	97.2%	-2.03% (inactive)	-12.4% (inactive)
